Assay results as given in publication PMC9660540 (Clinical Cancer Research, 2022).
Read-outs that look alike come from different tables or passages of the source.

How the values were obtained:
[1] = test system: intratumoral adenosine signaling; settings: ref [12], cited from earlier work
[2] = test system: metastatic castration-resistant prostate cancer (mCRPC); assay type: in vivo, human
Summary of the method: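 For the signature, baseline whole-blood RNA (PAXgene) was hybridized (25–100 ng) to a 770-gene NanoString panel and ComBat batch-corrected. The score was the median of normalized log2 expression of 14 adenosine genes; the cohort median split high from low.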

[3] = Plasma pharmacokinetics of AZD4635 and active metabolite in patients; assay type: in vivo, human; settings: for half-life: plasma, oral
[4] = test system: metastatic castration-resistant prostate cancer (mCRPC); assay: Tumor response; assay type: in vivo, human
[5] = healthy volunteers; ref [32]; cited from earlier work
CYP1A2 = settings: clinical drug–drug interaction study with fluvoxamine; ref [34]; cited from earlier work
[6] = test system: metastatic castration-resistant prostate cancer (mCRPC); assay: PSA response in patients with mCRPC; assay type: in vivo, human
[7] = Dose-limiting toxicity and RP2D, phase Ia dose escalation; assay type: in vivo, human
Summary of the method: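 Phase Ia used Bayesian logistic regression–guided escalation of the oral nanosuspension, with or without durvalumab; capsule cohorts took 75, 150 or 200 mg once daily. A DLT was non-disease-related toxicity before day 21 (monotherapy) or end of cycle 2 (combination), e.g. grade ≥4 neutropenia >7 days or grade ≥3 nonhematologic toxicity.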

[8] = test system: colorectal cancer (IO-naïve); assay: Tumor response; assay type: in vivo, human

Cc1cc(-c2nnc(N)nc2-c2ccc(F)cc2)cc(Cl)n1 [AZD4635]
Patients with concordant increases in gene-expression signatures of cytolytic activity and IFNG signaling ([1]; among the 5 patients with decreased adenosine signaling): 4 patients | Patients in whom intratumoral adenosine signaling decreased ([1]; nanosuspension 75 or 100 mg, 2 weeks of monotherapy, of 7 patients): 5 patients | Median PFS [2]: 10.1 weeks | PFS probability at 24 weeks [2]: 24.2% | PFS probability at 24 weeks ([2]; AZD4635 monotherapy or plus durvalumab, high blood-adenosine signature): 48.9% | PFS probability at 24 weeks ([2]; AZD4635 monotherapy or plus durvalumab, low blood-adenosine signature): 20.6% | Accumulation in exposure (Cmax and AUC) ([3]; following multiple dosing): minimal accumulation | PK profile ([3]; human, in vivo): linear and dose-proportional | half-life ([3]; human, median t1/2, after a single dose, across doses): 7.92 to 14.5 h | half-life ([3]; human, t1/2, overall (range, 11–24 hours)): ~14 h | Disease control rate (DCR; CR, PR, or SD for at least 22 weeks) ([4]; mCRPC): 18.0% | Duration of response ([4]; mCRPC responders, monotherapy and plus durvalumab together): 2.3 to 34.0 months | Tumor responses ([4]; mCRPC, responders/evaluable): 2/39 | Confirmed PR ([4]; mCRPC, tumor response–evaluable population): 2 patients | AUC of capsule formulation compared with nanosuspension, higher by [5]: ~10% | Cmax of capsule formulation compared with nanosuspension, higher by [5]: approximately 27% | Metabolism (CYP1A2): primarily metabolized by CYP1A2 | Confirmed PSA responses [6]: 3.3% | PSA50 response [6]: 5.0% | Prostate-specific antigen responses ([6]; responders/evaluable): 3/60 | DLTs ([7]; capsule formulation, doses of up to 200 mg): no DLTs | Patients with a DLT ([7]; phase Ia, nanosuspension monotherapy 75 mg or 100 mg once daily): No patients | Patients with DLTs ([7]; phase Ia, nanosuspension monotherapy 125 mg twice daily, out of 3 patients): 2 | Best response of stable disease (SD) after a minimum of 2 cycles [8]: 9 (45.0%) n (%)
